Results gathered from unrelated publications.
Lines come from different studies, so protocols differ.
ABL1 phosphorylated: Tyrosine-protein kinase ABL1, phosphorylated (ABL1, Homo sapiens, UniProt P00519)
ABL1 F317L phosphorylated: Tyrosine-protein kinase ABL1, phosphorylated (ABL1, Homo sapiens, UniProt P00519, F317L)
ABL1 T315I non-phosphorylated: Tyrosine-protein kinase ABL1, non-phosphorylated (ABL1, Homo sapiens, UniProt P00519, T315I)
ABL1 M351T phosphorylated: Tyrosine-protein kinase ABL1, phosphorylated (ABL1, Homo sapiens, UniProt P00519, M351T)
ABL1 H396P phosphorylated: Tyrosine-protein kinase ABL1, phosphorylated (ABL1, Homo sapiens, UniProt P00519, H396P)
ABL1 F317I non-phosphorylated: Tyrosine-protein kinase ABL1, non-phosphorylated (ABL1, Homo sapiens, UniProt P00519, F317I)
ABL1 non-phosphorylated: Tyrosine-protein kinase ABL1, non-phosphorylated (ABL1, Homo sapiens, UniProt P00519)
ABL1 Q252H phosphorylated: Tyrosine-protein kinase ABL1, phosphorylated (ABL1, Homo sapiens, UniProt P00519, Q252H)
ABL1 Y253F phosphorylated: Tyrosine-protein kinase ABL1, phosphorylated (ABL1, Homo sapiens, UniProt P00519, Y253F)

SMILES | target | assay | setting | remaining binding [%]
CN(C)c1nccc(-c2cnc3ncccn23)n1 | ABL1 phosphorylated | binding | 1 µM | 57
CNC(=O)[C@@H]1CC[C@@H](n2c(-c3ccc4cnccc4c3)nc3ccc(C(=O)NCc4cccc(C(N)=O)c4)cc32)C1 | ABL1 F317L phosphorylated | binding, competition with immobilised ligand | 1 µM | 95
C[C@H]1CCN(c2nccc(-c3cnn4ncccc34)n2)C1 | Tyrosine-protein kinase ABL1 (ABL1, Homo sapiens, UniProt P00519, M351T) | binding | 1 µM | 75
C=CC(=O)N1CCC(C(=O)NCC(=O)N2CCN(c3nc(-c4cnc(N)nc4C(F)F)nc(N4CCOCC4)n3)CC2)CC1 | ABL1 T315I non-phosphorylated | binding, competition with immobilised ligand | 1 µM | 71
Nc1ncc2c(n1)-c1c([nH]c3ccc(C#CC4CC4)cc13)CCCC2 | ABL1 M351T phosphorylated | binding, competition with immobilised ligand | 1 µM | 95
O=C(NCCCN1CCOCC1)c1ccc(Nc2nccc(-c3cc4ccccc4s3)n2)cc1 | ABL1 H396P phosphorylated | binding, competition with immobilised ligand | 1 µM | 61
CS(=O)(=O)c1cc(C2(NC(=O)c3cncc4c3cnn4-c3ccc(F)cc3)CC2)ccn1 | ABL1 M351T phosphorylated | cell-free assay, competition with immobilised ligand | 1 µM | 92
COc1ncc2cc3ccccc3nc2c1C#N | ABL1 F317I non-phosphorylated | cell-free assay, competition with immobilised ligand | 5 µM | 96
CCN1CCN(Cc2ccc(C(=O)Nc3ccc(C)c(Oc4ccc5c(c4)CC(=O)N5)c3)cc2C(F)(F)F)CC1 | ABL1 F317I non-phosphorylated | binding, competition with immobilised ligand | 1 µM | 1
c1cncc(-c2cccc(Nc3nccc(NC4CCCCC4)n3)c2)c1 | ABL1 T315I non-phosphorylated | binding, competition with immobilised ligand | 10 µM | 79
O=C(NCC1CCOCC1)c1n[nH]cc1NC(=O)c1c(F)cccc1F | ABL1 non-phosphorylated | binding, competition with immobilised ligand | 1 µM | 88
CN(C)c1nccc(-c2cnn3ncccc23)n1 | ABL1 phosphorylated | binding | 1 µM | 96
C[C@H](c1cccc(C#N)c1)n1cc(Cl)cc(C(N)=O)c1=N | ABL1 Q252H phosphorylated | cell-free assay, competition with immobilised ligand | 1 µM | 84
O=C(c1ccc(Nc2ncc(Cl)c(-c3cc4ccccc4s3)n2)cc1)N1CCC(N2CCCC2)CC1 | ABL1 non-phosphorylated | binding, competition with immobilised ligand | 1 µM | 17
CNC(=O)Nc1ccc2c(c1)CC[C@@]21OC(=O)N(CC(=O)N(Cc2ccc(F)cc2)[C@@H](C)C(F)(F)F)C1=O | ABL1 T315I non-phosphorylated | cell-free assay, competition with immobilised ligand | 1 µM | 78
COc1cnc(Nc2cccc(S(N)(=O)=O)c2)nc1N1CCN(c2ccccc2)C(=O)C1 | ABL1 Y253F phosphorylated | binding, competition with immobilised ligand | 1 µM | 82
C[C@@H](c1ccc(-n2cnc3c(N)ncnc32)cc1)N1CCc2nn(C)c(Cc3ccccc3)c2C1=O | ABL1 F317L phosphorylated | binding, competition with immobilised ligand | 0.1 µM | 49
N[C@@H]1CCN(c2nccc(-c3cnn4ncccc34)n2)C1 | Tyrosine-protein kinase ABL1 (ABL1, Homo sapiens, UniProt P00519, T315I) | binding | 1 µM | 95
Cc1cnc(Nc2ccc(C(=O)N3CCC(N4CCCC4)CC3)cc2)nc1-c1cc2ccccc2s1 | ABL1 Q252H phosphorylated | binding, competition with immobilised ligand | 1 µM | 1.4
O=C(NCc1ncc(C(F)(F)F)cc1Cl)c1ccc2c(c1)C1(CCS(=O)(=O)CC1)[C@H](C1CC1)N2S(=O)(=O)c1ccc(F)cc1 | ABL1 Q252H phosphorylated | cell-free assay, competition with immobilised ligand | 1 µM | 70
CN(CCCC(F)(F)F)c1nccc(-c2cnn3ncccc23)n1 | ABL1 phosphorylated | binding | 1 µM | 100
COc1cc(-c2cn(C3CCc4c(F)cccc4N(CC(F)(F)F)C3=O)nn2)ccc1-n1cnc(C)c1 (centres unmarked) | ABL1 phosphorylated | cell-free assay, competition with immobilised ligand | 1 µM | 100
O=C(Nc1c[nH]nc1C(=O)NC1CCNCC1)c1cc(F)cc(F)c1 | ABL1 H396P phosphorylated | binding, competition with immobilised ligand | 1 µM | 100
CS(=O)(=O)NCC[C@H](NC(=O)c1cncc2c1cnn2-c1ccc(F)cc1)c1ccnc(S(C)(=O)=O)c1 | Tyrosine-protein kinase ABL1, phosphorylated (ABL1, Homo sapiens, UniProt P00519, E255K) | binding, competition with immobilised ligand | 1 µM | 93
O=C(c1ccc(Nc2ncc(Cl)c(-c3ccc(Cl)s3)n2)cc1)N1CCC(N2CCCC2)CC1 | ABL1 M351T phosphorylated | binding, competition with immobilised ligand | 1 µM | 4.7
O=C(Nc1cccnn1)N1CC(C/C=C/c2cncc(Oc3ccc(C(F)(F)F)cn3)n2)C1 | Tyrosine-protein kinase ABL1, phosphorylated (ABL1, Homo sapiens, UniProt P00519, F317I) | cell-free assay, competition with immobilised ligand | 1 µM | 67
O=C(NCCCN1CCOCC1)c1ccc(Nc2ncc(Cl)c(-c3ccc(Cl)s3)n2)cc1 | ABL1 Y253F phosphorylated | binding, competition with immobilised ligand | 1 µM | 38
O=C(O)[C@@H]1[C@@H](Cn2nnc3ccccc3c2=O)CC[C@H]1C(=O)c1ccc(OCCC2CCOCC2)cc1 | Tyrosine-protein kinase ABL1, non-phosphorylated (ABL1, Homo sapiens, UniProt P00519, H396P) | cell-free assay, competition with immobilised ligand | 1 µM | 97
COc1cnc(Nc2cccc(S(N)(=O)=O)c2)nc1N1CCN(c2ccccc2)CC1 | ABL1 F317I non-phosphorylated | binding, competition with immobilised ligand | 1 µM | 94
